SENP1 inh = blocks the human SENP1 SUMO protease catalytic domain | Q9P0U3 | recombinant SENP1 catalytic domain, CyPet-SUMO1-YPet FRET cleavage | inhibition, % at 10 µM | 360,000 tested, 0.21% active;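 active = inhibition at least 30% at 10 µM, raw YFP signal under a set limit, fluorescence ratio 0.5 to 1.5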
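Controls: no-enzyme wells low, DMSO-plus-enzyme wells high control. Test system: human recombinant His6-tagged SENP1 catalytic domain enzyme. Reagent: SFCypet-SUMO1-SFYpet FRET protein substrate, 25 nM final. Doses: one dose per compound, 10 µM, 0.5% DMSO. Detection: FRET, CFP and YFP emission. Timing: 50 min reaction at room temperature.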
SENP6 inh = blocks the human protease SENP6; Q9GZR1; Recombinant SENP6 catalytic domain, aminoluciferin luminescence; inhibition, % at 10 µM; 330,000 tested, 1.8% active; AID 2599;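 active = inhibition above about 50% at the single tested dose, limit read from the data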
SENP7 inh = SENP7 protease inhibition | Q9BQF6 | recombinant SENP7, Z-RLRGG-aminoluciferin luminescence, 40 min | inhibition, % at 5 µM | 330,000 tested, 1.5% active | AID 434973;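 active = inhibition above about 50% at the single test dose, limit read from the data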
UCH37 inh = blocks the human deubiquitinase UCH37 | purified proteasome/UCH37, Ub-AMC cleavage fluorescence | Q9Y5K5 | 330,000 tested, 0.33% active | AID 588478 | inhibition, % (concentration not given with the values);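 active = mean inhibition over replicate wells above about 20%, limit read from the data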
Target sequence (Q9Y5K5 whole entry, looked up): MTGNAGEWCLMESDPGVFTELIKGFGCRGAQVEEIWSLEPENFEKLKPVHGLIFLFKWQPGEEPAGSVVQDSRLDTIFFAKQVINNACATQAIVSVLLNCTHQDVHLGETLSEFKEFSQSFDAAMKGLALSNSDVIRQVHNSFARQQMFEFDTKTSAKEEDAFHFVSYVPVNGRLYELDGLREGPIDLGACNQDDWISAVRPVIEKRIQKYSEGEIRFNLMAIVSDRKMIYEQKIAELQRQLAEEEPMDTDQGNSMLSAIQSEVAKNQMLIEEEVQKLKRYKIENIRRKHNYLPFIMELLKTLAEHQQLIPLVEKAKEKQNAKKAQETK
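Test system – human UCH37 enzyme supplied as purified proteasome complex · Incubation – 30 min preincubation with enzyme, 25 min cleavage at room temperature · Detection – AMC fluorescence from Ub-AMC cleavage, excitation 355 nm, emission 460 nm · Benchmarks – no-proteasome wells (full inhibition) and compound-free wells (no inhibition)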
SENP8 block-1 = SENP8 (human) protease inhibition; Q96LD8; recombinant SENP8, Nedd8 substrate fluorescence; inhibition, % at 20 µM; 360,000 tested, 0.64% active; in the data active = inhibition mostly above about 40%, no sharp cut-off; inactive = mostly below about 27%
Target sequence (Q96LD8 whole entry, looked up): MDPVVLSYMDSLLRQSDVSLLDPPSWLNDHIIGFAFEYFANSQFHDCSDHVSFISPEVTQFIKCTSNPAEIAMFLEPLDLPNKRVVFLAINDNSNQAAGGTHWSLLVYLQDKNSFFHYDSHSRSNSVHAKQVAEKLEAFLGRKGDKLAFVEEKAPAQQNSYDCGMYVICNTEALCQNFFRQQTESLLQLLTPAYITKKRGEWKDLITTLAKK
SENP8 block-2 = blocks the human protease SENP8. purified SENP8, Z-RLRGG-aminoluciferin cleavage, luminescence. AID 2540. inhibition, % at 10 µM. 330,000 tested, 1.2% active; in the data active = inhibition above about 50%
SENP8 confirm = confirmation of human SENP8 protease inhibitors; Recombinant SENP8, Z-RLRGG-aminoluciferin luminescence, 60 min; inhibition, % at 12.5 µM; 6,200 tested, 40% active; shares compounds with SENP7 inh;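 active = mean inhibition across replicates above about 50%, limit read from the data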
SENP6 conf = confirmation of human SENP6 protease inhibitors. 6,200 tested, 58% active. inhibition, % at 12.5 µM. shares compounds with SENP7 inh. recombinant SENP6, Z-RLRGG-aminoluciferin luminescence
SENP7 confirm = confirmation of human SENP7 protease inhibitors | shares compounds with SENP7 inh | 6,200 tested, 69% active | recombinant SENP7, Z-RLRGG-aminoluciferin luminescence, 40 min | inhibition, % at 12.5 µM | AID 488917
Casp3 SENP sel = caspase-3 inhibition (SENP selectivity assay); purified caspase-3, Z-DEVD-aminoluciferin luminescence, 60 min; shares compounds with SENP7 inh; 6,200 tested, 60% active; inhibition, % at 12.5 µM;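 active = mean inhibition above about 50%, limit read from the data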
Target sequence (P42574 28-227 limits assumed): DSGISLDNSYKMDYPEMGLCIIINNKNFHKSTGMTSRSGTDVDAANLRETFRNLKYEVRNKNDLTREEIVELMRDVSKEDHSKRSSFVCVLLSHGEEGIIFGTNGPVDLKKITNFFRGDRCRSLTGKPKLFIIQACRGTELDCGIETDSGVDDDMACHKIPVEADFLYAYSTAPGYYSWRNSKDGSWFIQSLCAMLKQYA
Luc interf = counter-screen for SENP inhibitors: luminescence interference; inhibition, % at 12.5 µM; shares compounds with SENP7 inh; 6,200 tested, 39% active; Pre-incubated SENP8/Z-RLRGG-aminoluciferin, luciferase luminescence interference;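 active = mean inhibition above about 50% when retested at one dose, limit read from the data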
Numbers stand for hits; i = inactive; nt = no result given. Sampled rows, rich in hits. Any-hit rate of the full collection: about 2.6%.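 The calls were made as follows, unless noted: active = mean inhibition above about 50% in the one-dose retest (limit read from the data); inactive = the rest.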

SMILES	SENP1 inh	SENP6 inh	SENP7 inh	UCH37 inh	SENP8 block-1	SENP8 block-2	SENP8 confirm	SENP6 conf	SENP7 confirm	Casp3 SENP sel	Luc interf
O=C(O)c1cccc(-c2nnn(Cc3ccccc3Cl)n2)c1	i	82.4	i	i	i	55.8	i	82.8	93.5	i	i
O=C(O)c1ccc(N/N=C/c2cn(Cc3ccccc3F)c3ccccc23)cc1	i	84	i	nt	i	88	96	95	99	i	i
COc1cc(/C=N/Nc2ccc(C(=O)O)cc2)ccc1O	i	99	98	nt	i	96	98	98	103	94	97
CC1CCCCC1NC(=O)CON=Cc1ccccc1OC(F)F (stereo not drawn)	nt	nt	nt	i	nt	nt	nt	nt	nt	nt	nt
Cc1cc(O)c(-c2cc(C(=O)Nc3cccnc3)[nH]n2)cc1C	i	i	71.2	i	i	i	i	i	65.9	i	i
Cc1sc2nc(-c3ccccc3)oc(=O)c2c1C	i	i	91	i	i	76	62	63	64	69	i
N#CC(=C(O)c1ccco1)c1nc2ccccc2s1	nt	nt	nt	i	nt	nt	nt	nt	nt	nt	nt
COc1ccc2nc(Nc3ccccc3)sc2c1	i	55.9	83.6	i	i	69.7	88.5	87.7	97.7	61.4	83.6
COc1ccc2c(CC(=O)NNC(=O)c3cccs3)coc2c1	i	i	i	i	i	i	nt	nt	nt	nt	nt
Cc1ccc(Nc2nc(=O)c3cc([N+](=O)[O-])ccc3s2)cc1	i	i	i	i	i	i	nt	nt	nt	nt	nt
COc1ccc(C=NNC(=O)c2ccc(N(C)S(=O)(=O)c3ccccc3)cc2)cc1OC	nt	nt	nt	i	nt	nt	nt	nt	nt	nt	nt
COc1ccc(C2NN=C(c3ccc(C)cc3)S2)cc1OC (stereo not drawn)	i	92.8	94.5	i	i	92.2	i	i	i	i	i
O=C(Cc1cc(=O)[nH][nH]1)NN=Cc1cccc(Cl)c1Cl	nt	nt	nt	i	nt	nt	nt	nt	nt	nt	nt
O=C(Cc1ccccc1)NCC(=O)NN=Cc1ccc([N+](=O)[O-])s1	nt	nt	nt	i	nt	nt	nt	nt	nt	nt	nt
Cc1ccc(N=Cc2c(O)c3ccccc3oc2=O)cc1F	i	i	70	i	i	i	i	i	i	i	i
COc1ccc(C=NNC(=O)c2ccc(-c3ccccc3)cc2)cc1O	nt	nt	nt	i	nt	nt	nt	nt	nt	nt	nt
O=C(NN=Cc1ccccc1)c1cc(=O)[nH]c2ccccc12	nt	nt	nt	i	nt	nt	nt	nt	nt	nt	nt
COc1ccc(C=NNc2nc3ccccc3o2)cc1O	nt	nt	nt	i	nt	nt	nt	nt	nt	nt	nt
COc1cc(OC)cc(C(=O)NC(=S)N2CCCCCC2)c1	i	i	i	i	i	i	nt	nt	nt	nt	nt
CC(C)N(N=Nc1ccc([N+](=O)[O-])cc1)C(C)C	i	i	i	i	i	i	nt	nt	nt	nt	nt
CC(CC(=O)Nc1cccnc1)=NNC(=O)C(=O)Nc1cccc(C)c1	nt	nt	nt	i	nt	nt	nt	nt	nt	nt	nt
Cn1c(=O)[nH]c(=O)c2c1nc(NN=Cc1ccncc1)n2Cc1ccc(Cl)cc1	nt	nt	nt	i	nt	nt	nt	nt	nt	nt	nt
Cc1ccc(C2=NNC(c3cccc(F)c3)S2)cc1 (stereo not drawn)	i	89.2	94.8	i	i	86.8	i	50.6	i	51.4	i
CC(C)(C)C(=O)CSc1nc2c(c(-c3cccs3)c1C#N)CCC2	i	i	i	i	i	i	nt	nt	nt	nt	nt
COc1ccc2nc3sc(C(=O)N4CCN(C)CC4)cc3cc2c1	i	i	i	i	i	i	nt	nt	nt	nt	nt
SMILES	SENP1 inh	SENP6 inh	SENP7 inh	UCH37 inh	SENP8 block-1	SENP8 block-2	SENP8 confirm	SENP6 conf	SENP7 confirm	Casp3 SENP sel	Luc interf
Oc1ccc(/C=N/Nc2cc(N3CCOCC3)nc(N3CCOCC3)n2)cc1	i	i	60	nt	i	i	i	i	i	i	i
CC(C)Oc1ccc2c(=O)c(-c3ccccc3)coc2c1	i	68	71	i	i	61	i	i	52	i	i
CC(=O)c1ccc(N2C(=O)C3C(C2=O)C(C(=O)c2ccc(Cl)cc2)N2CCCC32)cc1 (stereo not drawn)	nt	nt	nt	i	nt	nt	nt	nt	nt	nt	nt
O=C(O)C1CC(c2ccccc2)=NO1 (stereo not drawn)	i	i	95.3	i	i	i	i	i	i	i	i
COc1cc(NC(=O)c2cc3sccc3n2C)cc(OC)c1	i	64.5	65.6	i	i	50.0	i	59.7	83.6	i	65.3
O=C(Nc1ccccc1)Nc1cccc(Cl)c1	i	60	55	i	i	i	58	58	86	i	71
Cc1ccccc1NS(=O)(=O)c1cccc(C(=O)Nc2cccc(C(=O)O)c2)c1	i	65	i	i	i	i	52	i	72	i	i
COc1ccc2c(C#N)c3ccccn3c2c1	i	50.0	i	i	i	i	i	51.5	i	i	i
Cc1csc(NC(=O)c2ccoc2C)n1	i	90	89	i	i	75	82	82	96	93	82
C=CCn1c(SCn2nnc3ccccc3c2=O)nc2scc(-c3cccs3)c2c1=O	i	i	74	i	i	i	i	i	i	i	i
CC(=NNC(=S)Nc1cccc(C)c1)c1cccc(N)c1	nt	nt	nt	i	nt	nt	nt	nt	nt	nt	nt
CC(=O)/C(=N/Nc1ccc(Br)cc1)N1CCCc2ccccc21	i	i	i	nt	i	i	nt	nt	nt	nt	nt
Clc1ccc2nc(N3CCCCC3)[nH]c2c1	i	58.6	52.2	i	i	i	i	i	80.1	71.6	58.8
CC(C)CSC1=NSC2=NC(=O)/C(=C\c3cccs3)C(=N)N12	i	68	i	i	i	i	51	53	i	i	i
Cc1nc(Nc2ccccc2)sc1C(=O)c1ccc(F)cc1	i	i	i	i	i	i	nt	nt	nt	nt	nt
CC1=C(C(N)=O)C(c2ccccc2)n2nc(-c3ccncc3)nc2N1 (stereo not drawn)	i	i	i	i	i	i	nt	nt	nt	nt	nt
CCc1ccc(O)c(-c2cc(C(=O)Nc3cccnc3)[nH]n2)c1	i	i	i	i	i	i	nt	nt	nt	nt	nt
COC(=O)/N=C(/Cc1ccc(OC)cc1)c1ccc(OC)cc1	i	96	94	nt	i	92	97	97	102	96	90
O=C(Nc1ccc(C(=O)N2CCCCC2)cc1)Nc1cccc(Cl)c1	i	67	73	i	i	i	i	i	i	i	i
Cc1ccc2nc(-c3ccc(O)c(O)c3)cn2c1	i	72	57	nt	i	i	69	67	90	84	72
CN(C)c1ccc(/C=C/c2ccc3ccccc3n2)cc1	i	nt	nt	i	i	nt	nt	nt	nt	nt	nt
CC(=O)Nc1ccc(NC(=O)Nc2cccc(Cl)c2)cc1	i	i	i	i	i	i	nt	nt	nt	nt	nt
CCOC(=O)NN=Cc1c(C)nn(-c2cccc(C(F)(F)F)c2)c1Cl	nt	nt	nt	i	nt	nt	nt	nt	nt	nt	nt
CC(=O)Nc1ccc(NC(=O)Nc2ccccc2C)cc1	i	i	i	i	i	i	nt	nt	nt	nt	nt
Cc1ccc(CN(C(=O)Cc2cccs2)C(C(=O)NC2CCCC2)c2ccncc2)cc1 (stereo not drawn)	i	i	i	i	i	i	nt	nt	nt	nt	nt
COc1cccc(OCc2cc(C(=O)NC3CCOCC3)no2)c1	i	i	i	i	i	i	nt	nt	nt	nt	nt
